In the assay the target is G protein-activated inward rectifier potassium channel 2 (Homo sapiens) + G protein-activated inward rectifier potassium channel 3 (Homo sapiens) (UniProt P48051+Q92806). Nature of the assay: activation of GIRK2/3-mediated thallium influx – cell-based, HEK-293 hGIRK2/3, thallium flux, FluoZin-2, concentration-response, dose response (AID 623983). The essentials: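 Assay system: HEK-293 cells stably expressing human GIRK2/3 channels. Reagent: thallium stimulus containing EC20 glutamate. Incubation: FluoZin-2 AM loading ~60 min room temperature, compound 4 min pre-thallium. Technique: FluoZin-2 fluorescence thallium flux, sampled at 1 Hz. Control set: 80 mM methyl pentanediol as maximal activation reference, vehicle wells.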
Chain of G protein-activated inward rectifier potassium channel 2 (Homo sapiens) + G protein-activated inward rectifier potassium channel 3 (Homo sapiens) (P48051 whole entry, looked up): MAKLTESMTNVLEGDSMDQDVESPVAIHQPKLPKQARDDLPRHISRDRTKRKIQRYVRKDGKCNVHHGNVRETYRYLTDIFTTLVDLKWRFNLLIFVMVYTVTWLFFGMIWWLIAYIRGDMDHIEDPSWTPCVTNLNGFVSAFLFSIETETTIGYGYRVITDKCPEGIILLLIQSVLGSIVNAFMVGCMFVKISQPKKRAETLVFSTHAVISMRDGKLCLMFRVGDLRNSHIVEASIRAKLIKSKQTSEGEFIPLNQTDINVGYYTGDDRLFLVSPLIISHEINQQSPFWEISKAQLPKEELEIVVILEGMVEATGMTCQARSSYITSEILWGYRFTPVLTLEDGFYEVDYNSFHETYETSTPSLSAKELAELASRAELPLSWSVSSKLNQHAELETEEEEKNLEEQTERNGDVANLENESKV
Chain of G protein-activated inward rectifier potassium channel 2 (Homo sapiens) + G protein-activated inward rectifier potassium channel 3 (Homo sapiens) (Q92806 whole entry, looked up): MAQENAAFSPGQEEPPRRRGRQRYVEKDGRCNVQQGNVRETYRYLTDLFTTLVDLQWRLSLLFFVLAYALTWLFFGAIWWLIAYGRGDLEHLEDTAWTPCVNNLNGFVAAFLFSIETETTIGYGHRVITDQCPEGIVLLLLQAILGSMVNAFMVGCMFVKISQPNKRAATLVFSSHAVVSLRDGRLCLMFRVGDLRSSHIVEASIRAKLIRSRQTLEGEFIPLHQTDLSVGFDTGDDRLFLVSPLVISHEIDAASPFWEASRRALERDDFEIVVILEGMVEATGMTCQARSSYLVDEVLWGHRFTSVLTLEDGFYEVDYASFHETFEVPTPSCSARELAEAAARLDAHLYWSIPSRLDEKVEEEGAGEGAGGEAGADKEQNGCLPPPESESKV

Active and inactive are the calls of the source. How the calls were made is not given here.

This is an account of results in PubChem BioAssay AID623983 (Vanderbilt High Throughput Screening Facility, 2012).

For `Cc1cc(NC(=O)Nc2ccc(F)c(F)c2)n(-c2ccccc2)n1`, the outcome was inactive.
